Experimental findings from article PMC9804882 (Chemmedchem, 2022) are described below.

For experiment [1], the target named is T1, labeled rabbit muscle actin (Oryctolagus cuniculus, UniProt P68135). Put plainly: In vitro actin polymerization assay. It is filed as biochemical. Particulars: 5 μM; for actin polymerization curve, RFU reached (lowest point/plateau): CTRL about 37,000 RFU. An outline of the steps: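 Labeled rabbit muscle actin incubated with test compound (5 μM) using a commercial polymerization kit. DMSO as negative control; latrunculin A and cytochalasin B (5 μM) as reference agents. Filament assembly followed by fluorescence (ex/em 365/410 nm) in kinetic mode for 1 h at room temperature; curves representative of three separate tests.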

In experiment [2] the target is T1, labeled rabbit muscle actin. The experiment is described as follows: In vitro actin depolymerization assay. It is filed as biochemical. Particulars: 5 μM, added after 1 h polymerization. An outline of the steps: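 Labeled rabbit muscle actin first polymerized for 1 h under polymerization-assay conditions. Test compound (5 μM) then added, and fluorescence (ex/em 365/410 nm) monitored kinetically for another hour at room temperature. DMSO vehicle; latrunculin A and cytochalasin B (5 μM) as controls; three separate tests.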

A further experiment has as its system MDA‐MB‐231 cells. The experiment is described as follows: MTT assay. It is filed as cell-based, human. In outline:
(§1)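 Cells seeded in 48-well plates and serum-starved. They were then exposed for 72 h to test compound dissolved in DMSO over 0.1–200 μM, with viability read by MTT. IC50 calculated from concentration–response data; experiments in triplicate, reported as mean ± SD.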
A general note: Tetrazolium dyes change colour on reduction, which living cells bring about.

Experiment [3] relates to MCF‐7 cells. Put plainly: MTT assay. It is filed as cell-based, human. In outline: as §1
The next experiment has as its system MCF‐10A cells. The experiment is described as follows: MTT assay, cytotoxicity on normal cells. It is filed as cell-based, human. Particulars: 72 h. In outline: as §1
Experiment [4] deals with Gram‐positive and Gram‐negative bacteria (E. coli, S. aureus, E. faecalis). The experiment is described as follows: MBC determination and ampicillin control, broth dilution, all strains. It is filed as cell-based. Particulars: all strains used, standard antibiotic control. An outline of the steps:
(§2)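 Broth dilution per CLSI. Overnight LB cultures diluted to 4000 CFU/mL in 96-well plates, then exposed to test compound at 1, 5, 10, 20, 50 or 100 μg/mL for 18 h at 37 °C. Growth read at 600 nm against DMSO-vehicle growth control; compound-only sterility control; ampicillin as strain-sensitivity control. MIC: lowest concentration inhibiting visible growth; MBC: lowest fully bactericidal concentration. Five experiments, each in triplicate.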

The subject of experiment [5] is Escherichia coli (ATCC 25922). The experiment is described as follows: MIC determination, broth dilution. It is filed as cell-based. Particulars: E. coli ATCC 25922, broth dilution, 37 °C 18 h. An outline of the steps: as §2
For orientation: Dilution methods test growth across graded concentrations, often in twofold steps.

The test system of experiment [6] is Staphylococcus aureus (ATCC 23235). Put plainly: MIC determination, broth dilution. It is filed as cell-based. Particulars: S. aureus ATCC 23235, broth dilution, 37 °C 18 h. An outline of the steps: as §2
In experiment [7] the test system is Enterococcus faecalis (ATCC 19433). Put plainly: MIC determination, broth dilution. It is filed as cell-based. Particulars: E. faecalis ATCC 19433, broth dilution, 37 °C 18 h. An outline of the steps:
as §2

In experiment [8] the test system is MCF‐7 cells. The experiment is described as follows: Immunofluorescence analysis of β‐actin. It is filed as cell-based, human. Particulars: MCF‐7, 24 h, IC50 value / 5 μM.
The next experiment deals with T2, recombinant human topo I (Homo sapiens, UniProt P11387).
T2 sequence (P11387 1-765): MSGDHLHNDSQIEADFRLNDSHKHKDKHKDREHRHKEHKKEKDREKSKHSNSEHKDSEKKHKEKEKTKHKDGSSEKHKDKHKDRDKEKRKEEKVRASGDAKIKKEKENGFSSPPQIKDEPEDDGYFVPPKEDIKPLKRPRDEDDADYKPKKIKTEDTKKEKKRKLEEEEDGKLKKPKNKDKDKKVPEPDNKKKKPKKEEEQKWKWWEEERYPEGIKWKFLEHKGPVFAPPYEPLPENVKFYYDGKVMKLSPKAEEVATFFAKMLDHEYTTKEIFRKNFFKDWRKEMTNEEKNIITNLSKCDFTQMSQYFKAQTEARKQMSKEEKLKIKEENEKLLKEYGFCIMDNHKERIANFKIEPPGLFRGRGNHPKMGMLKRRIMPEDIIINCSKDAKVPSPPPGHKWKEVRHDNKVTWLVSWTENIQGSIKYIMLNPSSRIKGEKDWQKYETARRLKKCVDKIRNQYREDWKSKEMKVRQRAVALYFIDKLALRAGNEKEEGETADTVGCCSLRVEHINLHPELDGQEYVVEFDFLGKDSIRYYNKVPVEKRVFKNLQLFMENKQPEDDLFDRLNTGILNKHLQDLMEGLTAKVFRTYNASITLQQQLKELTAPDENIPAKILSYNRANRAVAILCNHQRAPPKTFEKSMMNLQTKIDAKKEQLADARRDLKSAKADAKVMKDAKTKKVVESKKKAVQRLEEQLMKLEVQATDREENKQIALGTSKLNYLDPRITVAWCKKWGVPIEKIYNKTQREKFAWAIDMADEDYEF
The experiment is described as follows: Human topoisomerase I relaxation assay. It is filed as biochemical. Particulars: 1 μM, supercoiled pHOT1 substrate. In outline: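 Supercoiled pHOT1 (0.25 μg) relaxed by 2 U recombinant human topo I, without or with test compound at 1 μM; DMSO vehicle control; relaxed-DNA marker run alongside. Products separated on 1% agarose in 1X TAE without ethidium bromide and visualized on a UV transilluminator.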

The target of another experiment is human topoisomerase II (Homo sapiens, UniProt P11388). The experiment is described as follows: Human topoisomerase II decatenation assay. It is filed as biochemical. Particulars: kDNA substrate. In outline: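 Decatenation of kinetoplast DNA (0.3 μg) by 3 U human topo II, with test compound at 1 or 10 μM or DMSO vehicle; linear and decatenated kDNA markers included. Gel: 1% agarose in 1X TAE with ethidium bromide (0.5 μg/ml), UV transilluminator read-out.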

Experiment [9] concerns MCF‐7 cells. Put plainly: TUNEL assay. Particulars: MCF‐7, 24 h, at IC50 value. It is filed as cell-based, human.
The mark [10] stands for this setting: MCF‐10A normal mammary epithelium, MTT.

Some results are limits rather than exact numbers.

human topoisomerase II, sequence (P11388 whole entry): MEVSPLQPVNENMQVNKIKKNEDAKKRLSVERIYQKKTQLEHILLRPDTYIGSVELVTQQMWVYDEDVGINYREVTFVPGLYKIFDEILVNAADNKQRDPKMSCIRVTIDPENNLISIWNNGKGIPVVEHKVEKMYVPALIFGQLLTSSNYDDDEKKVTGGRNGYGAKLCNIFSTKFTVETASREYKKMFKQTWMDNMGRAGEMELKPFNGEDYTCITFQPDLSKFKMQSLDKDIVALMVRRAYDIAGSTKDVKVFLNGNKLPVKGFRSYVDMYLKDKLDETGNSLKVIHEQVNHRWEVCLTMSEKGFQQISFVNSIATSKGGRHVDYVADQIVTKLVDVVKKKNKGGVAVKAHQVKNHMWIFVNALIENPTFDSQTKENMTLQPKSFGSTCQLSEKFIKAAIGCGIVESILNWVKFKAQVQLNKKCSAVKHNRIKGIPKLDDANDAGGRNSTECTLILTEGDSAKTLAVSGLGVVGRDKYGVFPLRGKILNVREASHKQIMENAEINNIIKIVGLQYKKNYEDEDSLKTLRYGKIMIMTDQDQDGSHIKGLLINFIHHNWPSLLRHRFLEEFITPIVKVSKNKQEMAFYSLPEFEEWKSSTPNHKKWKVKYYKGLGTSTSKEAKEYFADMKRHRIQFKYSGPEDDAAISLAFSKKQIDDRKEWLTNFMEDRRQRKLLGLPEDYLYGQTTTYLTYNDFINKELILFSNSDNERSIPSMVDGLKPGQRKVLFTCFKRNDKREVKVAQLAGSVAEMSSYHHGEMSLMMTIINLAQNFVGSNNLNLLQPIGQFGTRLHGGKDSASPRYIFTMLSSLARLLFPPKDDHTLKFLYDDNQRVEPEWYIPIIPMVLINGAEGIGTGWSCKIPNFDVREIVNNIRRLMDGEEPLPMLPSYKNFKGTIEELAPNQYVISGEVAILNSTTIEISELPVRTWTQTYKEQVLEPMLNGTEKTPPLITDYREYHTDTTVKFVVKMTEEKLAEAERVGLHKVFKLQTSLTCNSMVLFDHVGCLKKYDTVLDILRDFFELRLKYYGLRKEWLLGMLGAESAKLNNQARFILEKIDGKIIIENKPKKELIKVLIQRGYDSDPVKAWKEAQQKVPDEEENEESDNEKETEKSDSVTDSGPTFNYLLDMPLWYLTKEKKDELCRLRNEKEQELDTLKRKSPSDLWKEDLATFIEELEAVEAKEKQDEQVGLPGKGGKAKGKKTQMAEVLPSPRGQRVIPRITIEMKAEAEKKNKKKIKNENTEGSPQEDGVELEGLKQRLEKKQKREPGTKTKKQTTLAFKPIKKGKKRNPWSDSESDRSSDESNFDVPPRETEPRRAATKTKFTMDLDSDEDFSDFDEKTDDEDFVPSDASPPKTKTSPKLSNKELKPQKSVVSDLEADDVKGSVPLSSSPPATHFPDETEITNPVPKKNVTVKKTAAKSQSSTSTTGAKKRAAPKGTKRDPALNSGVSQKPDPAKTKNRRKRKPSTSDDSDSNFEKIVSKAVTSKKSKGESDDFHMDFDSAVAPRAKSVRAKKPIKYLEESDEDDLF

Regarding `C=C1[C@@H](C)[C@H]2[C@H](Cc3ccccc3)NC(=O)[C@]23OC(=O)/C=C/[C@H](O)CCC[C@@H](C)C/C=C/[C@H]3[C@@H]1O` [CB, cytochalasin B, reference compound], in experiment [1], the “effect on actin polymerization” value is “totally impeded the actin polymerization” and the “actin polymerization curve, RFU reached (lowest point/plateau)” value is recorded as “approximately 20,000 RFU”. Besides, the “effect on actin depolymerization” value in experiment [2] is on record as “no relevant changes in RFU”. Moreover, the “actin depolymerization curve, RFU reached” value in [2] (initial value 28,000 RFU) was “about 28,000 RFU”.
For `C/C1=C/C(=O)O[C@@H]2C[C@@H](CC[C@H](C)/C=C\C=C\CC1)O[C@@](O)([C@@H]1CSC(=O)N1)C2` [Latrunculin A, reference compound], the IC50 is 0.024 µM with MDA‐MB‐231 cells (Homo sapiens, MDA-MB-231, 72 h); 0.14 µM in the experiment on MCF‐7 cells [3] (Homo sapiens, MCF7, 72 h); 0.045 µM in the experiment with MCF‐10A cells (Homo sapiens, MCF-10A). Besides, in experiment [1], the “effect on actin polymerization” value was “totally impeded the actin polymerization”. The “effect on actin depolymerization” value in experiment [2] was “actin depolymerization has occurred”.
With `N.N.[Cl][Pt][Cl]` [Cisplatin, reference compound], the IC50 in the experiment with MDA‐MB‐231 cells (MDA‐MB‐231, MTT, 72 h) was 28.7 ± 0.4 µM; in the experiment with MCF‐7 cells [3] (MCF‐7, MTT, 72 h) it was 35.8 ± 0.7 µM; with MCF‐10A cells (setting [10]), 81.3 ± 0.6 µM.
Regarding `CC1(C)S[C@@H]2[C@H](NC(=O)[C@H](N)c3ccccc3)C(=O)N2[C@H]1C(=O)O` [ampicillin, Ampicillin], in [4], the “strain sensibility to ampicillin” value was “ampicillin‐sensible”.
Turning to “[4,5‐dichloro‐[(N‐methyl‐N’(2‐hydroxy‐2‐phenyl‐ethyl)imidazole‐2‐ylidene]silver(I)] acetate [Compound 6]”, the MIC was found to be 10 µg/mL in experiment [5], 5 µg/mL in [6] and 10 µg/mL in experiment [7]. Moreover, the IC50 in the experiment on MDA‐MB‐231 cells (MDA‐MB‐231, MTT, 72 h) was 38.1 ± 0.8 µM; in the experiment with MCF‐7 cells [3] (MCF‐7, MTT, 72 h), 13.2 ± 0.3 µM; with MCF‐10A cells (setting [10]), > 200 µM. Besides, the “effect on actin polymerization” value in [1] is listed as “inhibitory activity on the polymerization of G‐actin, higher than that of CB”. Also, the “time to reach the lowest point of the polymerization curve” value in experiment [1] was “around 12 minutes”. In addition, in experiment [1], the “actin polymerization curve, RFU reached (lowest point/plateau)” value was “approximately 13,000 RFU”. Moreover, the “effect on actin depolymerization” value in experiment [2] is on record as “able to act as a depolymerization inducer”. In addition, the “actin cytoskeleton organization / cell morphology” value in the experiment on MCF‐7 cells [8] is on record as “caused comparable disorganization of this structure”. Moreover, on recombinant human topo I, the “inhibition of hTopo I activity” value is “total inhibition of the enzyme activity”. Moreover, the “inhibition of hTopo II activity” value is given as “did not produce the enzyme inhibition” against human topoisomerase II (1 μM) and “totally inhibit the hTopo II activity” at human topoisomerase II (10 μM). The “apoptosis (green nuclear fluorescence, DNA fragmentation)” value in the experiment with MCF‐7 cells [9] is listed as “induced apoptosis”.
Consider `COC(Cn1ccn(C)[c]1=[Ag-2][I])c1ccccc1` (stereo not shown) [Compound 3, [N‐methyl,N’‐(2‐metoxy‐2‐phenyl)ethyl‐imidazole‐2‐ylidenesilver(I)] iodide], for which the minimal inhibitory concentration (MIC) in experiment [5] stood at 5 µg/mL; in [6], 5 µg/mL; in experiment [7] it was 10 µg/mL. Further, the 50% inhibitory concentration (IC50) with MDA‐MB‐231 cells (MDA‐MB‐231, MTT, 72 h) was 52.6 ± 0.3 µM; with MCF‐7 cells [3] (MCF‐7, MTT, 72 h) it was 31.8 ± 0.8 µM; in the experiment on MCF‐10A cells (setting [10]) it was > 200 µM.

What is called IC50 is the concentration that inhibits the measured activity by half. A high value points to weaker potency in that assay. By MIC is commonly meant the least concentration at which growth counts as inhibited. A low value points to a more susceptible organism.
